Measurements published in ChEMBL document CHEMBL1629713, “Discovery of benzoylisoindolines as a novel class of potent, selective and orally active GlyT1 inhibitors” (Bioorg Med Chem Lett, 2010).
In brackets after ≈: the same amount, converted by molar mass.

Legend:
[1] = Aqueous solubility of the compound by lyophilisate solubility assay; assay type: physicochemical; settings: buffer
Procedure, shortened: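 LYSA: compound in DMSO solution lyophilized, then dissolved in 0.05 M phosphate buffer pH 6.5, stirred 1 h and shaken 2 h; solubility in µg/ml.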

[2] = biological target: T1, Sodium- and chloride-dependent glycine transporter 1 (Homo sapiens, UniProt P48067); assay: Inhibition of human GlyT1 expressed in CHO cells assessed as inhibition of [3H]glycine uptake by liquid scintillation counting; assay type: cell-based
T1 sequence (P48067 whole entry): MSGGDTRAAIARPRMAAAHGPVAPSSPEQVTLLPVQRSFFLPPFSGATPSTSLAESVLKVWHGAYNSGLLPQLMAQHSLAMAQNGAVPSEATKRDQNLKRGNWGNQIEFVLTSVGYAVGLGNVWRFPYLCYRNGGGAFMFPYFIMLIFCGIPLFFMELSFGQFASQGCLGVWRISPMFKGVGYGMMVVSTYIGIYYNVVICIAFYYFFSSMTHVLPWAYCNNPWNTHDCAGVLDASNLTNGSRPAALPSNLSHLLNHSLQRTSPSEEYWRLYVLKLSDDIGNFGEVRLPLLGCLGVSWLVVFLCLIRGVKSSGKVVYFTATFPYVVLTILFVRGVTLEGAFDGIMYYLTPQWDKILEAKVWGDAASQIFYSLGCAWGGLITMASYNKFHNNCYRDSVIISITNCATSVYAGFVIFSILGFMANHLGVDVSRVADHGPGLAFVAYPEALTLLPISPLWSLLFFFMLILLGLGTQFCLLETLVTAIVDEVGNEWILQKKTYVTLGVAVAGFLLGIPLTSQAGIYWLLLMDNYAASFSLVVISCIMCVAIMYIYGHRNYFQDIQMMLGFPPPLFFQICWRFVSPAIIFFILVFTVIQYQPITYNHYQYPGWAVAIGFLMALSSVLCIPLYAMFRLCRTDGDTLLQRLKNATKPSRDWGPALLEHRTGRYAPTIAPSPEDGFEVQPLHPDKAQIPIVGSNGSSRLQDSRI
Procedure, shortened: (§1)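 [3H]-glycine uptake inhibition in cells transfected with human GlyT1 or human GlyT2 cDNA. EC50 values averaged from at least two independent experiments.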

[3] = biological target: T2, Sodium- and chloride-dependent glycine transporter 2 (Homo sapiens, UniProt Q9Y345); assay: Inhibition of human GlyT2 expressed in CHO cells assessed as inhibition of [3H]glycine uptake by liquid scintillation counting; assay type: cell-based; procedure, shortened: as §1
T2 sequence (Q9Y345 whole entry): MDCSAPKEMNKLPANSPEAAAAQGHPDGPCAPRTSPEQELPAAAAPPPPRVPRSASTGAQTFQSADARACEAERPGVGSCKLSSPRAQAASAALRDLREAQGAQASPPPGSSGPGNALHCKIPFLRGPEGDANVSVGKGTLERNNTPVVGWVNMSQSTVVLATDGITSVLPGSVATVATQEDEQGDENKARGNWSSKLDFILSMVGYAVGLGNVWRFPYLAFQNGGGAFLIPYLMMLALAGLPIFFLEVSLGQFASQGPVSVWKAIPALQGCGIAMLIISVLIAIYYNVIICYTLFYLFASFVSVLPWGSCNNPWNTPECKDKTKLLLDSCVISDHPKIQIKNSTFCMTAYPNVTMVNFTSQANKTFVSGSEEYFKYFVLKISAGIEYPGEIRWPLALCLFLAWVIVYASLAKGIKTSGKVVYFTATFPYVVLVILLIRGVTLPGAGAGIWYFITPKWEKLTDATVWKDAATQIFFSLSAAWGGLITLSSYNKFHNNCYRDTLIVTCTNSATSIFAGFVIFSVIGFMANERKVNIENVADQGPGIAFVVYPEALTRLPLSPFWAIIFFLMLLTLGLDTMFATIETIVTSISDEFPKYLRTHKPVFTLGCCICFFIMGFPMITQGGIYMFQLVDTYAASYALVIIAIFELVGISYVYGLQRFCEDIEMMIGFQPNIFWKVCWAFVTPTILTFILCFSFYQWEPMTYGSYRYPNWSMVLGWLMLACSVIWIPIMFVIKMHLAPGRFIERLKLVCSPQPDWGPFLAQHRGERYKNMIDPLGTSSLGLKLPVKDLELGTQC

[4] = Permeability of the compound by PAMPA; assay type: ADME; settings: read-out: permeability
Procedure, shortened: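 PAMPA: permeation constant Pe (10^-6 cm/s) measured through artificial membranes.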

[5] = biological target: hERG (KCNH2) (Homo sapiens, UniProt Q12809); assay: Inhibition of human ERG at 10 uM by patch clamp assay
Chain of hERG (KCNH2) (Q12809 whole entry): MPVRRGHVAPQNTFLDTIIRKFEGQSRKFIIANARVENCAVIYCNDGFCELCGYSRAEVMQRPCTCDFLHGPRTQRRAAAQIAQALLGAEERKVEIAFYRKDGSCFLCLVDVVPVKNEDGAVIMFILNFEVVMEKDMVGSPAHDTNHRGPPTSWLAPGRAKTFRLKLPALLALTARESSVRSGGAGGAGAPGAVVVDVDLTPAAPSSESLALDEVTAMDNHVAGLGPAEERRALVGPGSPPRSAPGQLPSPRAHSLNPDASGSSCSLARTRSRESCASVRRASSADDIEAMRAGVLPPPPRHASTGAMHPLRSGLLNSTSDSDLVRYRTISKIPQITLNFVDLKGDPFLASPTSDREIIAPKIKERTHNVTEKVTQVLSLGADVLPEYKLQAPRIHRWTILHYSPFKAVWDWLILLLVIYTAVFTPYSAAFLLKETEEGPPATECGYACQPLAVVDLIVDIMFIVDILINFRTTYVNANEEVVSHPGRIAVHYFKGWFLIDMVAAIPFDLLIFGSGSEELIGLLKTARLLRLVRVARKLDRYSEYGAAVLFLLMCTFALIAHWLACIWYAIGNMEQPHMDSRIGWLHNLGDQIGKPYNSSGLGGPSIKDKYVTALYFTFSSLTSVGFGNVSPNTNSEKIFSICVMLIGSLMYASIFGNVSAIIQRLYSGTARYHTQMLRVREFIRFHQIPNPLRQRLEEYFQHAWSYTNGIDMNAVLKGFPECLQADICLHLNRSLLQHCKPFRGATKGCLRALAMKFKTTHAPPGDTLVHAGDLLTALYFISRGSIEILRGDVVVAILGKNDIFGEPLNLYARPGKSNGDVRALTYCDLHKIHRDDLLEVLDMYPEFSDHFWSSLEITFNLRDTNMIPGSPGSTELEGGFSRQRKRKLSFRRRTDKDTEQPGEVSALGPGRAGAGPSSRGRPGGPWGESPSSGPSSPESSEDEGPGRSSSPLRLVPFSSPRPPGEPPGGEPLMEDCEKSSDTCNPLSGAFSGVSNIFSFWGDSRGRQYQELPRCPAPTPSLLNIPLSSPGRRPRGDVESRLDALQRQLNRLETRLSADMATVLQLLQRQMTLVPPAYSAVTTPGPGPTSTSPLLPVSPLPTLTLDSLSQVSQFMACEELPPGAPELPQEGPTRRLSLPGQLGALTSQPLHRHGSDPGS
Procedure, shortened: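 hERG block measured by patch clamp at 10 µM; values averaged from at least two independent experiments.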

[6] = Clearance in rat at 2.2 mg/kg, iv; assay type: ADME, organism-based; design: dose 2.2 mg/kg, route intravenous; settings: in vivo
Procedure, shortened: (§2)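 Single-dose rat PK with iv doses of 1.7, 2.0 or 2.2 mg/kg and po doses of 2, 5.7 or 6.8 mg/kg. CL, Vss, oral bioavailability, terminal half-life and brain/plasma ratio determined; values averaged from two independent experiments.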

[7] = Volume of distribution at steady state in rat at 2.2 mg/kg, iv; assay type: ADME, organism-based; design: dose 2.2 mg/kg, route intravenous; settings: in vivo, read-out: Vdss; procedure, shortened: as §2
[8] = Oral bioavailability in rat at 6.8 mg/kg; assay type: ADME, organism-based; settings: in vivo; procedure, shortened: as §2
[9] = Terminal half life in rat at 6.8 mg/kg, po; assay type: ADME, organism-based; design: dose 6.8 mg/kg, route oral; settings: in vivo, read-out: beta t1/2 (converted); procedure, shortened: as §2
[10] = Ratio of drug level in brain to plasma in rat at 6.8 mg/kg, po; assay type: ADME, organism-based; design: dose 6.8 mg/kg, route oral; settings: read-out: BPR
[11] = tested on: Mus musculus; assay: Antipsychotic activity in po dosed mouse assessed as inhibition of L-687414-induced hyperlocomotion after 60 mins; assay type: functional; settings: 1 h, read-out: ID50 (the source's name)
Procedure, shortened: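 Mice given compound orally, n = 8 per group; hyperlocomotion induced by L-687,414. Horizontal activity counts recorded over a 60-min period and reported as group means. ID50 (mg/kg) derived from dose-dependent inhibition of the L-687,414-induced response.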

[12] = Intrinsic clearance in rat liver microsomes assessed per mg of protein; assay type: ADME, Microsome
Procedure, shortened: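 Intrinsic clearance measured in rat liver microsomes, expressed as µL/min/mg protein.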

[13] = tested on: Rattus norvegicus; assay: […] in rat striatum assessed as increase of glycine level at 10 mg/kg, po relative to basal level; assay type: functional
Procedure, shortened: (§3)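 Rats dosed 10 mg/kg po, n = 6. Striatal extracellular fluid sampled for glycine over 3 h, expressed as maximal fold increase and fold increase at 3 h. Animals sacrificed at 3 h; plasma and brain drug levels measured at 3 h post dose.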

[14] = tested on: Rattus norvegicus; assay: […] in rat striatum assessed as increase of glycine at 10 mg/kg, po after 3 hrs relative to basal level; assay type: functional; procedure, shortened: as §3
[15] = Drug level in rat plasma at 10 mg/kg after 3 hrs; assay type: ADME, organism-based; design: dose 10 mg/kg; procedure, shortened: as §3
[16] = Drug level in rat brain at 10 mg/kg after 3 hrs; assay type: ADME, organism-based; design: dose 10 mg/kg; settings: read-out: Drug uptake; procedure, shortened: as §3
[17] = Clearance in rat at 2 mg/kg, iv; assay type: ADME, organism-based; design: dose 2 mg/kg, route intravenous; settings: in vivo; procedure, shortened: as §2
[18] = Volume of distribution at steady state in rat at 2 mg/kg, iv; assay type: ADME, organism-based; design: dose 2 mg/kg, route intravenous; settings: in vivo, read-out: Vdss; procedure, shortened: as §2
[19] = Oral bioavailability in rat at 2 mg/kg; assay type: ADME, organism-based; settings: in vivo; procedure, shortened: as §2
[20] = Terminal half life in rat at 2 mg/kg, po; assay type: ADME, organism-based; design: dose 2 mg/kg, route oral; settings: in vivo, read-out: beta t1/2 (converted); procedure, shortened: as §2
[21] = Ratio of drug level in brain to plasma in rat at 2 mg/kg, po; assay type: ADME, organism-based; design: dose 2 mg/kg, route oral; settings: read-out: BPR
[22] = Clearance in rat at 1.7 mg/kg, iv; assay type: ADME, organism-based; design: dose 1.7 mg/kg, route intravenous; settings: in vivo; procedure, shortened: as §2
[23] = Volume of distribution at steady state in rat at 1.7 mg/kg, iv; assay type: ADME, organism-based; design: dose 1.7 mg/kg, route intravenous; settings: in vivo, read-out: Vdss; procedure, shortened: as §2
[24] = Oral bioavailability in rat at 5.7 mg/kg; assay type: ADME, organism-based; settings: in vivo; procedure, shortened: as §2
[25] = Terminal half life in rat at 5.7 mg/kg, po; assay type: ADME, organism-based; design: dose 5.7 mg/kg, route oral; settings: in vivo, read-out: beta t1/2 (converted); procedure, shortened: as §2
[26] = Ratio of drug level in brain to plasma in rat at 5.7 mg/kg, po; assay type: ADME, organism-based; design: dose 5.7 mg/kg, route oral; settings: read-out: BPR

Structure (SMILES) | solubility [1] [µg/mL] | EC50 [2] [nM] | EC50 [3] [µM] | Papp [4] [×10⁻⁶ cm/s] | inhibition at 10 µM [5] [%] | ED50 [11] [mg/kg] | microsomal CLint [12] [µL/min/mg] | fold change (FC) [13] | fold change (FC) [14] | concentration at 3 h [15] [ng/mL] | concentration at 3 h [16] [ng/mL] | also measured
C[C@H](Oc1ccc(S(C)(=O)=O)cc1C(=O)N1Cc2ccc(C3CCOCC3)cc2C1)C(F)(F)F | 76 (≈ 153 µM) | 14 | > 30 | 3.3 | 23 | 0.5 | 13.9 | 2.1 | 2 | 480 | 274 | clearance [6]: 21 mL/min/kg; Vd [7]: 3.7 L/kg; bioavailability [8]: 65%; half-life [9]: 192 min; Kp [10]: 0.6
C[C@H](Oc1ccc(S(C)(=O)=O)cc1C(=O)N1Cc2cc(C(F)(F)F)cnc2C1)C(F)(F)F | 280 (≈ 580 µM) | 50 | > 30 | 5 | 12 | 0.4 | 1.9 | 1.8 | 1.8 | 2500 | 500 | clearance [17]: 1.7 mL/min/kg; Vd [18]: 1.4 L/kg; bioavailability [19]: 55%; half-life [20]: 360 min; Kp [21]: 0.2
CC(C)Oc1ccc(S(C)(=O)=O)cc1C(=O)N1Cc2ccc(C3CCOCC3)cc2C1 | 191 (≈ 431 µM) | 28 | > 30 | 4.2 | 10 | 0.5 | 18.9 | 1.9 | 1.5 | 279 | 159 | clearance [22]: 22 mL/min/kg; Vd [23]: 2 L/kg; bioavailability [24]: 40%; half-life [25]: 96 min; Kp [26]: 0.6
